Results taken from ChEMBL document CHEMBL3804764, “Synthesis and biological characterization of 3-(imidazol-1-ylmethyl)piperidine sulfonamides as aromatase inhibitors” (Bioorg Med Chem Lett, 2016).

target: T1, Aromatase (Homo sapiens, UniProt P11511); experiment: Inhibition of recombinant human aromatase using 7-methoxy-4-trifluoromethyl coumarin as substrate measured at […] conditions by fluorescence analysis
T1 sequence (P11511 whole entry): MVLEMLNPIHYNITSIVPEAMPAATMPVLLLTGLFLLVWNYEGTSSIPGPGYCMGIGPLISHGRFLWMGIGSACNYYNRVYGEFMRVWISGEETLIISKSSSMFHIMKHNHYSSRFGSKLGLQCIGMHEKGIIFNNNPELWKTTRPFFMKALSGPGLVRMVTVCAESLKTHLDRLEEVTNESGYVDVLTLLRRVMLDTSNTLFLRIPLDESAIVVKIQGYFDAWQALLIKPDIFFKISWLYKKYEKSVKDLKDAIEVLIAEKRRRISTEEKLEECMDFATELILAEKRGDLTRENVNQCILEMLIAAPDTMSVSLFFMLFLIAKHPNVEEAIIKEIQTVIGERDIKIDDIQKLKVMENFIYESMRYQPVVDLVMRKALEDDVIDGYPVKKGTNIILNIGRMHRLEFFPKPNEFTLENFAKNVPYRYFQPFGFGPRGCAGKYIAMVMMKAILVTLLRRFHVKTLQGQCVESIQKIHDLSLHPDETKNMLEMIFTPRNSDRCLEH
Summary of the method: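 Semiautomated high-throughput fluorometric screen with recombinant human aromatase and 7-methoxy-4-trifluoromethyl coumarin (MFC) substrate. Inhibition read as reduced fluorescence from MFC conversion. Blank values subtracted from sample wells to give net signal. Activity normalized to no-inhibitor wells. Duplicate assays. Racemic compounds tested.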

| SMILES | IC50 [µM] |
| --- | --- |
| O=C(O)c1cc(S(=O)(=O)N2CCCC(Cn3ccnc3)C2)ccc1O (configuration not stated) | 0.339 |
| COc1cc([N+](=O)[O-])ccc1S(=O)(=O)N1CCCC(Cn2ccnc2)C1 (configuration not stated) | 0.129 |
| COC(=O)c1ccccc1S(=O)(=O)N1CCCC(Cn2ccnc2)C1 (configuration not stated) | 0.053 |
| O=S(=O)(c1ccc(F)cc1)N1CCCC(Cn2ccnc2)C1 (configuration not stated) | 0.051 |
| COc1c(C)cc(S(=O)(=O)N2CCCC(Cn3ccnc3)C2)c(C)c1C (configuration not stated) | 0.045 |
| CS(=O)(=O)c1ccc(S(=O)(=O)N2CCCC(Cn3ccnc3)C2)cc1 (configuration not stated) | 0.048 |
| COc1ccc(S(=O)(=O)N2CCCC(Cn3ccnc3)C2)c(OC)c1 (configuration not stated) | 0.131 |
| COc1ccc(S(=O)(=O)N2CCCC(Cn3ccnc3)C2)c(C)c1C (configuration not stated) | 0.059 |
| O=S(=O)(c1ccc(F)c(F)c1F)N1CCCC(Cn2ccnc2)C1 (configuration not stated) | 0.046 |
| O=S(=O)(c1cccc2nsnc12)N1CCCC(Cn2ccnc2)C1 (configuration not stated) | 0.054 |
| O=S(=O)(c1ccc(F)c(F)c1)N1CCCC(Cn2ccnc2)C1 (configuration not stated) | 0.043 |
| Cc1cc(F)ccc1S(=O)(=O)N1CCCC(Cn2ccnc2)C1 (configuration not stated) | 0.048 |
| N#Cc1ccc(S(=O)(=O)N2CCCC(Cn3ccnc3)C2)c(Cl)c1 (configuration not stated) | 0.079 |

Continued, values first:

| IC50 [µM] | SMILES |
| --- | --- |
| 0.009 | COc1ccc(S(=O)(=O)N2CCCC(Cn3ccnc3)C2)cc1C(C)(C)C (configuration not stated) |
| 0.016 | O=[N+]([O-])c1ccc(S(=O)(=O)N2CCCC(Cn3ccnc3)C2)cc1C(F)(F)F (configuration not stated) |
| 0.042 | COc1ccc(S(=O)(=O)N2CCCC(Cn3ccnc3)C2)cc1OC (configuration not stated) |
| 0.014 | COc1ccc(S(=O)(=O)N2CCCC(Cn3ccnc3)C2)cc1F (configuration not stated) |
| 0.013 | O=S(=O)(c1ccc2c(c1)OCCO2)N1CCCC(Cn2ccnc2)C1 (configuration not stated) |
| 0.024 | Cc1cc(S(=O)(=O)N2CCCC(Cn3ccnc3)C2)ccc1F (configuration not stated) |
| 0.014 | O=S(=O)(c1ccc(F)c(Cl)c1)N1CCCC(Cn2ccnc2)C1 (configuration not stated) |
| 0.022 | O=S(=O)(c1ccc(OC2CCCC2)c(F)c1)N1CCCC(Cn2ccnc2)C1 (configuration not stated) |
| 0.014 | O=S(=O)(c1ccc(OC2CCCC2)cc1)N1CCCC(Cn2ccnc2)C1 (configuration not stated) |
| 0.006 | COc1ccc(S(=O)(=O)N2CCCC(Cn3ccnc3)C2)cc1Br (configuration not stated) |
| 0.007 | O=S(=O)(c1ccc2nsnc2c1)N1CCCC(Cn2ccnc2)C1 (configuration not stated) |
| 0.036 | N#Cc1ccc(S(=O)(=O)N2CCCC(Cn3ccnc3)C2)cc1 (configuration not stated) |
| 0.021 | COc1c(C)cc(S(=O)(=O)N2CCCC(Cn3ccnc3)C2)cc1C (configuration not stated) |
| 0.009 | O=[N+]([O-])c1cccc(Cl)c1Oc1cccc(S(=O)(=O)N2CCCC(Cn3ccnc3)C2)c1 (configuration not stated) |
